Laboratory results as given in ChEMBL document CHEMBL4477200, “Design, Synthesis, and Preclinical Evaluation of 4-Substituted-5-methyl-furo[2,3-d]pyrimidines as Microtubule Targeting Agents That Are Effective against Multidrug Resistant Cancer Cells” (J Med Chem, 2016).
Activity calls are given as the source filed them.

Key:
NCI/ADR-RES = experiment: Cytotoxicity against human NCI-ADR-RES cells assessed as growth inhibition after 48 hrs by SRB assay; type: functional
SR = experiment: Cytotoxicity against human SR cells assessed as growth inhibition after 48 hrs by SRB assay; type: functional
ACHN = experiment: Cytotoxicity against human ACHN cells assessed as growth inhibition after 48 hrs by SRB assay; type: functional
[1] = tested on: Tubulin (Rattus norvegicus); experiment: Induction of microtubule depolymerization in rat A10 cells at 2 times EC50 incubated for 18 hrs by indirect immunofluorescence analysis
CCRF-CEM = experiment: Cytotoxicity against human CCRF-CEM cells assessed as growth inhibition after 48 hrs by SRB assay; type: functional
HOP-62 = experiment: Cytotoxicity against human HOP62 cells assessed as growth inhibition after 48 hrs by SRB assay; type: functional; conditions: HOP-62, 48 h
BT-549 = experiment: Cytotoxicity against human BT549 cells assessed as growth inhibition after 48 hrs by SRB assay; type: functional; conditions: BT-549, 48 h
SK-OV-3 = experiment: Antiproliferative activity against multidrug resistant human SKOV3 cells expressing MDR1-M6/6 after 48 hrs by SRB assay; type: functional, cell-based; conditions: SK-OV-3, 48 h
Outline: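 SRB assay; IC50 is the mean of three independent experiments, each run in triplicate. Cells were kept at 37 °C under 5% CO2. HeLa and SK-OV-3 lines (parental and MDR1-M6/6) were grown in Basal Medium Eagle with 10% FBS, 1% GlutaMAX and 50 µg/mL gentamycin. HeLa WTβIII was grown in DMEM with 10% FBS.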

A498 = experiment: Cytotoxicity against human A498 cells assessed as growth inhibition after 48 hrs by SRB assay; type: functional; conditions: A498, 48 h
NCI-H322M = experiment: Cytotoxicity against human NCI-H322M cells assessed as growth inhibition after 48 hrs by SRB assay; type: functional
MOLT-4 = experiment: Cytotoxicity against human MOLT4 cells assessed as growth inhibition after 48 hrs by SRB assay; type: functional; conditions: MOLT-4, 48 h
DU-145 = experiment: Cytotoxicity against human DU145 cells assessed as growth inhibition after 48 hrs by SRB assay; type: functional; conditions: DU-145, 48 h
KM12 = experiment: Cytotoxicity against human KM12 cells assessed as growth inhibition after 48 hrs by SRB assay; type: functional; conditions: KM12, 48 h
SNB-75 = experiment: Cytotoxicity against human SNB75 cells assessed as growth inhibition after 48 hrs by SRB assay; type: functional; conditions: SNB-75, 48 h
OVCAR-5 = experiment: Cytotoxicity against human OVCAR5 cells assessed as growth inhibition after 48 hrs by SRB assay; type: functional; conditions: OVCAR-5, 48 h
SNB-19 = experiment: Cytotoxicity against human SNB19 cells assessed as growth inhibition after 48 hrs by SRB assay; type: functional; conditions: SNB-19, 48 h
OVCAR-4 = experiment: Cytotoxicity against human OVCAR4 cells assessed as growth inhibition after 48 hrs by SRB assay; type: functional; conditions: OVCAR-4, 48 h
PC-3 = experiment: Cytotoxicity against human PC3 cells assessed as growth inhibition after 48 hrs by SRB assay; type: functional; conditions: PC-3, 48 h
OVCAR-8 = experiment: Cytotoxicity against human OVCAR8 cells assessed as growth inhibition after 48 hrs by SRB assay; type: functional; conditions: OVCAR-8, 48 h
HeLa = experiment: Relative ratio of IC50 for human HeLa cells expressing wild type beta3 tubulin to IC50 for human HeLa cells; type: functional
NCI-H23 = experiment: Cytotoxicity against human NCI-H23 cells assessed as growth inhibition after 48 hrs by SRB assay; type: functional; conditions: NCI-H23, 48 h
RXF 393 = experiment: Cytotoxicity against human RXF393 cells assessed as growth inhibition after 48 hrs by SRB assay; type: functional; conditions: RXF 393, 48 h
MDA-MB-435 = experiment: Antitumor activity against human MDA-MB-435 cells xenografted in nude mouse assessed as tumor growth inhibition at 60 mg/kg, ip dosed on day 0 to 2 and 50 mg/kg, ip on day 8 relative to control
SW-620 = experiment: Cytotoxicity against human SW620 cells assessed as growth inhibition after 48 hrs by SRB assay; type: functional; conditions: SW-620, 48 h
SF-268 = experiment: Cytotoxicity against human SF268 cells assessed as growth inhibition after 48 hrs by SRB assay; type: functional; conditions: SF-268, 48 h
HCT-116 = experiment: Cytotoxicity against human HCT116 cells assessed as growth inhibition after 48 hrs by SRB assay; type: functional; conditions: HCT-116, 48 h
786-0 = experiment: Cytotoxicity against human 786-0 cells assessed as growth inhibition after 48 hrs by SRB assay; type: functional; conditions: 786-0, 48 h
K562 = experiment: Cytotoxicity against human K562 cells assessed as growth inhibition after 48 hrs by SRB assay; type: functional; conditions: K562, 48 h
A549 = experiment: Cytotoxicity against human A549 cells assessed as growth inhibition after 48 hrs by SRB assay; type: functional; conditions: A549, 48 h
Hs-578T = experiment: Cytotoxicity against human Hs 578T cells assessed as growth inhibition after 48 hrs by SRB assay; type: functional
COLO 205 = experiment: Cytotoxicity against human COLO205 cells assessed as growth inhibition after 48 hrs by SRB assay; type: functional; conditions: COLO 205, 48 h
SN12C = experiment: Cytotoxicity against human SN12C cells assessed as growth inhibition after 48 hrs by SRB assay; type: functional
NCI-H522 = experiment: Cytotoxicity against human NCI-H522 cells assessed as growth inhibition after 48 hrs by SRB assay; type: functional; conditions: NCI-H522, 48 h

COc1ccc(N(C)c2ncnc3occ(C)c23)cc1
10.1 nM: GI50 (SF-268)
active: Activity [1] | TGI (MDA-MB-435)
> 100000 nM: GI50 (NCI-H322M)
18.4 nM: GI50 (HOP-62)
< 10 nM: GI50 (NCI/ADR-RES) | GI50 (SR) | GI50 (CCRF-CEM) | GI50 (A498) | GI50 (MOLT-4) | GI50 (DU-145) | GI50 (KM12) | GI50 (SNB-75) | GI50 (SNB-19) | GI50 (OVCAR-4) | GI50 (PC-3) | GI50 (OVCAR-8) | GI50 (NCI-H23) | GI50 (RXF 393) | GI50 (SW-620) | GI50 (HCT-116) | GI50 (786-0) | GI50 (K562) | GI50 (A549) | GI50 (Hs-578T) | GI50 (COLO 205) | GI50 (SN12C) | GI50 (NCI-H522)
59.6 nM: GI50 (BT-549)
22.5 nM: GI50 (ACHN)
8.4 nM: IC50 (SK-OV-3)
0.9: Ratio IC50 (HeLa)
12.8 nM: GI50 (OVCAR-5)
